# Experimental data of several laboratories.
# Each line is one published result; the experiments were not run side by side.
# Target: Serine/threonine-protein kinase Nek4 (NEK4, Homo sapiens, UniProt P51957)
SMILES,test,conditions,remaining binding [%]
Nc1ncc2c(n1)-c1c([nH]c3ccc(C#CC4CC4)cc13)CCCC2,"binding, competition with immobilised ligand",1 µM,84
Cc1c[nH]c2nccc(Oc3c(F)cc(Nc4cc(Cl)nc(N)n4)cc3F)c12,"cell-free assay, competition with immobilised ligand",0.1 µM,90
FC(F)(F)Oc1cccc(-c2cnc3ccc(-c4ccncc4)nn23)c1,"cell-free assay, competition with immobilised ligand",5 µM,94
CN(c1ccnc(CNc2nc(Nc3ccc4c(c3)CC(=O)N4)ncc2C(F)(F)F)n1)S(C)(=O)=O,"cell-free assay, competition with immobilised ligand",1 µM,84
CN(c1nccc(-c2cnn3ncccc23)n1)C1CC1,binding,1 µM,100
FC(F)(F)c1ccc2c(c1)nc(-c1cccnc1)n2C1CC1,"cell-free assay, competition with immobilised ligand",1 µM,100
O=C(c1ccc(Nc2ncc(Cl)c(-c3ccc(Cl)s3)n2)cc1)N1CCC(N2CCCC2)CC1,"binding, competition with immobilised ligand",1 µM,30
C[C@@H]1CCN(c2nccc(-c3cnn4ncccc34)n2)C1,binding,1 µM,83
CCCCN(CCCC)C(=O)CN1C[C@@H](c2cc(OC)c3c(c2)OCO3)[C@H](C(=O)O)[C@H]1CC(C)(C)CCC,"cell-free assay, competition with immobilised ligand",1 µM,93.9
CN(C)c1nccc(-c2cnn3ncccc23)n1,binding,1 µM,98
CNC(=O)[C@@H]1CC[C@@H](n2c(-c3ccc4cnccc4c3)nc3ccc(C(=O)NCc4cccc(C(N)=O)c4)cc32)C1,"binding, competition with immobilised ligand",1 µM,100
O=C(c1ccc(Nc2nccc(-c3cc4ccccc4s3)n2)cc1)N1CCC(N2CCCC2)CC1,"binding, competition with immobilised ligand",1 µM,100
C[C@@H](c1ccc(-n2cnc3c(N)ncnc32)cc1)N1CCc2nn(C)c(Cc3ccccc3)c2C1=O,"binding, competition with immobilised ligand",0.1 µM,82
CN(CCCC(F)(F)F)c1nccc(-c2cnn3ncccc23)n1,binding,1 µM,92
O=C(NCC1CCOCC1)c1n[nH]cc1NC(=O)c1c(F)cccc1F,"binding, competition with immobilised ligand",1 µM,78
CO[C@@H](C)c1c(Nc2ccc([C@H](N(C)C(=O)C3CCS(=O)(=O)CC3)C(F)(F)F)cc2)cnc2cc(Cl)nn12,"cell-free assay, competition with immobilised ligand",1 µM,90
N[C@H]1CCN(c2nccc(-c3cnn4ncccc34)n2)C1,binding,1 µM,100
O=C(NCCCN1CCOCC1)c1ccc(Nc2ncc(Cl)c(-c3ccc(Cl)s3)n2)cc1,"binding, competition with immobilised ligand",1 µM,40
CC1=C(C#N)C(c2ccc3c(c2)c(NC(=O)c2ccccc2C)nn3C)C(C#N)=C(C)N1,"cell-free assay, competition with immobilised ligand",1 µM,100
COc1ccnn2ncc(-c3ccnc(N(C)C)n3)c12,binding,1 µM,86
